Most compounds without a hit are left out; they make up all but 4.9% or so of the library.
NF-kB expr up: compounds increasing NF-kB expression in human neuronal cells. NF-kB reporter expression; active compounds read high. fold change at 12.5 µM. 1.6% of 190,000 active; in the data active = fold change above about 3.3
STAT1 inh: reduces IFN-gamma driven STAT1 reporter signal | 0.35% of 200,000 active | NIH 3T3 STAT1-luciferase reporter, luminescence | AID 920 | inhibition, % at 5.5 µM;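 active = inhibition above a set limit, the mean inhibition across all tested compounds plus 3 SD, cut at about 34% in these data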;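 note: 0% = IFN-gamma with DMSO and 100% = IFN-gamma with 300 µM nifuroxazide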
STAT1 act: increases IFN-gamma driven STAT1 reporter signal. 2.6% of 200,000 active. NIH 3T3 STAT1-luciferase reporter, luminescence; 100% = IFN-gamma alone, no compound. activation (% of control), % at 5.5 µM;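 active = activation above the screen-wide mean activation plus 3 SD, cut at about 130% in these data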;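 note: raw ratio to IFN-gamma control signal so 100% means no change and 0% no light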
STAT3 activator: increases IL-6 driven STAT3 reporter signal; U3A cells, IL-6 STAT3-luciferase reporter, luminescence; 100% = signal with IL-6 EC80 alone; activation (% of control), % at 5.6 µM; 0.91% of 190,000 active; AID 871;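 active = activation above the screen-wide mean of compound activation plus 3 SD, cut at about 130% in these data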;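 note: 0% = background luminescence of wells with medium and substrate only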
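system = STAT3-luciferase reporter U3A cells | reagent = IL-6 stimulus at 33 ng/mL final | timing = 1 h compound pre-exposure, 6 h IL-6 stimulation, 37 °C | measured by = luminescence | evaluation = % activation versus median of IL-6-stimulated wells | control set = IL-6-only wells as 100% reference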
STAT3 inh: inhibitors of IL-6 induced STAT3 signaling. 0.89% of 190,000 active. U3A cells, IL-6 STAT3-luciferase reporter, luminescence; host cell line lacks STAT1. inhibition, % at 5.5 µM;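 active = inhibition above the mean inhibition across all screened compounds plus 3 SD, cut at about 44% in these data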;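 note: 0% = DMSO only wells and 100% = 100 µM nifuroxazide control wells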
APP 5'UTR act: APP 5'UTR luciferase reporter activation; SH-SY5Y APP 5'UTR luciferase reporter, luminescence; zero percent = DMSO vehicle wells; 1% of 190,000 active; activation, % at 2 µM;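 active = activation above a set limit, based on mean plus 3 SD of controls, cut at about 140% in these data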
STAT1 act conf: confirmation of STAT1 signaling activators; activation (% of control), % at 5.7 µM; shares compounds with STAT1 act; NIH 3T3 STAT1-luciferase reporter, IFN-gamma potentiation, luminescence; 100% = IFN-gamma EC80 alone, no compound; 97% of 1,200 active;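 active = activation above a set limit carried over from the earlier primary STAT1 screen, cut at about 140% in these data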;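 note: simple ratio to median IFN-gamma plus DMSO wells so 0% means no light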
NFkB act: NF-kappaB activation in STAT1 activator counter-screen; shares compounds with STAT1 act; HEK293T NF-kB luciferase reporter, TNF-alpha stimulated, luminescence; 100% = TNF-alpha with vehicle only; activation (% of control), % at 5.7 µM; 43% of 1,200 active; AID 1306;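 active = activation above the mean of solvent-only control wells plus 3 SD, set per campaign, cut at about 130% in these data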;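 note: TNF-alpha given at a submaximal dose yielding about 80% of full reporter signal; values are well signal over median control so 100% means no change and 0% no light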
STAT3 act 2: activates human STAT3, counter-screen to STAT1 activators; shares compounds with STAT1 act; U3A cells STAT3-luciferase reporter, IL-6, luminescence; cells lack STAT1; 100 = IL-6 alone, no compound effect; activation (% of control), % at 5.7 µM; 46% of 1,200 active;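 active = activation above the solvent-only control well mean plus 3 SD, set per plate batch, cut at about 110% in these data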;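 note: 0% = no luminescence and 100% = median IL-6 plus DMSO wells; higher means more STAT3 reporter activation so hits are non-selective activators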
* = called active by the depositor.

`CC(C)c1ccccc1-n1c(-c2cccnc2)n[nH]c1=S` gave NF-kB expr up 1.3, STAT1 inh -1, STAT1 act 100, STAT3 activator 107, STAT3 inh -4 and APP 5'UTR act -7.
For CCOCC(=O)Nc1nc2ccc(OCC)cc2s1 the results were NF-kB expr up 2.8, STAT1 inh -56, STAT1 act 152*, STAT3 activator 78, STAT3 inh 28, APP 5'UTR act 84, STAT1 act conf 167*, NFkB act 125 and STAT3 act 2 101.
`CCOC(=O)c1c(NC(=O)COC)sc(C(C)=O)c1C` gave NF-kB expr up 1.2, STAT1 inh 2, STAT1 act 98, STAT3 activator 95, STAT3 inh 8 and APP 5'UTR act -4.
Screening O=C(Nc1ccc(-c2nc3cccnc3s2)cc1)c1ccco1 returned NF-kB expr up 3.9*, STAT1 inh -55, STAT1 act 152*, STAT3 activator 75, STAT3 inh 31, APP 5'UTR act 216*, STAT1 act conf 227*, NFkB act 113 and STAT3 act 2 97.
`COCCCNS(=O)(=O)c1ccc2c(c1)CCN2C(C)=O` gave NF-kB expr up 0.98, STAT1 inh -4, STAT1 act 98, STAT3 activator 100, STAT3 inh 0 and APP 5'UTR act -6.
Screening O=C(Nc1ccc2c(c1)Cc1ccccc1-2)c1cccnc1 returned NF-kB expr up 2.5, STAT1 inh -58, STAT1 act 151*, STAT3 activator 93, STAT3 inh 15, APP 5'UTR act 69, STAT1 act conf 143*, NFkB act 117 and STAT3 act 2 91.
Screening Cc1cc(C)n(C(=O)COc2ccc([N+](=O)[O-])cc2)n1 returned NF-kB expr up 1.4, STAT1 inh 4, STAT1 act 97, STAT3 activator 106, STAT3 inh -3 and APP 5'UTR act -6.
For O=C(NC1=NCCS1)c1ccc(-c2ccc(Cl)cc2)o1 the results were NF-kB expr up 4.6*, STAT1 inh -61, STAT1 act 156*, STAT3 activator 84, STAT3 inh 22, APP 5'UTR act 119, STAT1 act conf 187*, NFkB act 126 and STAT3 act 2 94.
NC(=O)c1sc2nc3c(cc2c1N)CCC3 was read as NF-kB expr up 2, STAT1 inh -10, STAT1 act 109, STAT3 activator 83, STAT3 inh 26 and APP 5'UTR act 27.
`Cc1ccc(S(=O)(=O)CCSC(=N)N)cc1` gave NF-kB expr up 1, STAT1 inh 11, STAT1 act 89, STAT3 activator 106, STAT3 inh 0 and APP 5'UTR act 13.
CC(/C=C/c1ccc(OCc2ccccc2)cc1)=N\O was read as NF-kB expr up 3.1, STAT1 inh -65, STAT1 act 157*, STAT3 activator 112, STAT3 inh -9, APP 5'UTR act 94, STAT1 act conf 177*, NFkB act 134* and STAT3 act 2 112*.
For Cc1cccc(Nc2nc3ccccc3s2)c1C the results were NF-kB expr up 9.2*, STAT1 inh -84, STAT1 act 174*, STAT3 activator 82, STAT3 inh 22, APP 5'UTR act 158*, STAT1 act conf 218*, NFkB act 151* and STAT3 act 2 108.
Screening CCn1c(SCCC(=O)Nc2ccccc2)nnc1-c1ccc(OC)cc1 returned NF-kB expr up 1.1, STAT1 inh 4, STAT1 act 96, STAT3 activator 95, STAT3 inh 11 and APP 5'UTR act -11.
Screening O=C(NC(=S)Nc1ccc(F)cc1)c1ccc2c(c1)OCCO2 returned NF-kB expr up 2.1, STAT1 inh -59, STAT1 act 152*, STAT3 activator 84, STAT3 inh 24, APP 5'UTR act 213*, STAT1 act conf 211*, NFkB act 130 and STAT3 act 2 101.
For COC(=O)/C=C/c1sc2nc(C)cc(C)c2c1N=CN(C)C the results were NF-kB expr up 1.3, STAT1 inh 0, STAT1 act 100, STAT3 activator 113, STAT3 inh -14 and APP 5'UTR act 8.
For COc1ccc(N=C2S/C(=C\c3cc(C)n(C)c3C)C(=O)N2C)cc1 the results were NF-kB expr up 1, STAT1 inh 0, STAT1 act 100, STAT3 activator 99, STAT3 inh 3 and APP 5'UTR act -20.
`CC(C)Sc1nc2ccsc2c(=O)[nH]1` gave NF-kB expr up 1.6, STAT1 inh -6, STAT1 act 106, STAT3 activator 92, STAT3 inh 10 and APP 5'UTR act 6.
For Nc1nc2ccccc2n1/N=C/c1ccc(-c2ccccc2)o1 the results were NF-kB expr up 1.7, STAT1 inh -61, STAT1 act 155*, STAT3 activator 84, STAT3 inh 22, APP 5'UTR act 94, STAT1 act conf 160*, NFkB act 121 and STAT3 act 2 99.
Screening CC1CN(c2ccccc2)NC1=O (centres undefined) returned NF-kB expr up 0.89, STAT1 inh -5, STAT1 act 104, STAT3 activator 102, STAT3 inh 3 and APP 5'UTR act 0.
Oc1c(C2=NCCNC(C(F)(F)F)=C2)ccc2ccccc12 was read as NF-kB expr up 6*, STAT1 inh -111, STAT1 act 199*, STAT3 activator 104, STAT3 inh 4, APP 5'UTR act 133, STAT1 act conf 222*, NFkB act 147* and STAT3 act 2 114*.
CNc1nc(N2CCc3ccccc32)ncc1F was read as NF-kB expr up 5.1*, STAT1 inh -75, STAT1 act 167*, STAT3 activator 107, STAT3 inh -7, APP 5'UTR act 120, STAT1 act conf 194*, NFkB act 139* and STAT3 act 2 114*.
For Cc1ccc(C(=O)Oc2oc(-c3ccco3)nc2C=Nc2ccc(Cl)cc2)cc1 the results were NF-kB expr up 7.7*, STAT1 inh -72, STAT1 act 166*, STAT3 activator 75, STAT3 inh 32, APP 5'UTR act 143*, STAT1 act conf 200*, NFkB act 140* and STAT3 act 2 106.

Screening results deposited in PubChem by several laboratories.
